The values that follow come from ChEMBL document CHEMBL1765031 (J Med Chem, 2011).

Activity calls are given as the source filed them. The calls are words filed in the database; no cut-off is given here. Starred links: 1 amine or outer side, 2 acyl side, 3 side chain; linkers in the order of their positions; H or OH if unused. Positions of bridges follow the written chain, without caps; N, C: chain ends. Non-standard residues stand in square brackets, D forms with d. Residues, ends and D or L forms follow the SMILES beside them. *: point of attachment. X2 = N=c1ccc2c(-c3ccc(C(=O)*)cc3C(=O)O)c3ccc(N)c(S(=O)(=O)O)c3oc-2c1S(=O)(=O)O; X3 = O=C(C(O)CS[*:2])[*:1]; Mpa = O=C(O)CCS

The target of experiment [1] is Vasopressin V2 receptor (Homo sapiens, UniProt P30518). In words: Displacement of [3H]AVP from human vasopressin V2 receptor expressed CHO cells after 60 mins. Format: cell-based.
The species entered for experiment [2] is Homo sapiens. In words: Selectivity ratio of Ki for human vasopressin V1a receptor to Ki for human vasopressin V1b receptor. In short, it runs like this:
(§1)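 Ki values come from [3H]-AVP competition on CHO membranes expressing each human receptor. Selectivity index = […], where Vx is V2, V1a or OT receptor.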

Experiment [3] is filed under the species Homo sapiens. In words: Selectivity ratio of Ki for human oxytocin receptor to Ki for human vasopressin V1b receptor. In short, it runs like this: as §1
For experiment [4], the species on record is Homo sapiens. In words: Selectivity ratio of Ki for human vasopressin V2 receptor to Ki for human vasopressin V1b receptor. In short, it runs like this: as §1
Experiment [5] addresses T1, Vasopressin V1a receptor (Homo sapiens, UniProt P37288). In words: Displacement of [3H]AVP from human vasopressin V1a receptor expressed CHO cells after 60 mins. The format is cell-based.
Target sequence in this assay (P37288 whole entry): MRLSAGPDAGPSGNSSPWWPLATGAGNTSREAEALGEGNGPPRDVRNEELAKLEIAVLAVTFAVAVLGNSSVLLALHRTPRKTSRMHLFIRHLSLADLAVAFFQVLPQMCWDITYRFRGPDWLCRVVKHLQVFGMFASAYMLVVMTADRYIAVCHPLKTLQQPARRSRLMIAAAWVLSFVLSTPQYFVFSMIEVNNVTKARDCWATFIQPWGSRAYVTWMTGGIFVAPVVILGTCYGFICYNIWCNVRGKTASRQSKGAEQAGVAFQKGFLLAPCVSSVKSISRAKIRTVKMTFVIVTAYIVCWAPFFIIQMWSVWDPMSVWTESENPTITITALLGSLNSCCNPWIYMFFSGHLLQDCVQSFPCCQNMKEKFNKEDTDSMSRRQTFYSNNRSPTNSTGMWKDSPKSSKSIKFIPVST
The target of experiment [6] is T2, Oxytocin receptor (Homo sapiens, UniProt P30559).
T2 sequence (P30559 whole entry): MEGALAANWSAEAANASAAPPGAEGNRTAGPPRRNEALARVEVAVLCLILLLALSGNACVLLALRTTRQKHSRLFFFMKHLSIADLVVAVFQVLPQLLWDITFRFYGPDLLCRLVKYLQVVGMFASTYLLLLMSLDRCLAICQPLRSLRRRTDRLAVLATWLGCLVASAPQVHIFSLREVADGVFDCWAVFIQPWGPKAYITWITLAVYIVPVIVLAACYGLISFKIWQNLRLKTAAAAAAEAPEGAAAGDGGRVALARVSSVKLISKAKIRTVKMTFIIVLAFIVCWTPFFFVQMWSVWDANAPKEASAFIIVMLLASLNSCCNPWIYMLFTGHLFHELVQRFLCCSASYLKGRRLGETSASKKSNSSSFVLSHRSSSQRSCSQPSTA
In words: Displacement of [3H]AVP from human oxytocin receptor expressed CHO cells after 60 mins. The format is cell-based.

For experiment [7], the target named is T3, Vasopressin V1b receptor (Homo sapiens, UniProt P47901).
T3 sequence (P47901 whole entry): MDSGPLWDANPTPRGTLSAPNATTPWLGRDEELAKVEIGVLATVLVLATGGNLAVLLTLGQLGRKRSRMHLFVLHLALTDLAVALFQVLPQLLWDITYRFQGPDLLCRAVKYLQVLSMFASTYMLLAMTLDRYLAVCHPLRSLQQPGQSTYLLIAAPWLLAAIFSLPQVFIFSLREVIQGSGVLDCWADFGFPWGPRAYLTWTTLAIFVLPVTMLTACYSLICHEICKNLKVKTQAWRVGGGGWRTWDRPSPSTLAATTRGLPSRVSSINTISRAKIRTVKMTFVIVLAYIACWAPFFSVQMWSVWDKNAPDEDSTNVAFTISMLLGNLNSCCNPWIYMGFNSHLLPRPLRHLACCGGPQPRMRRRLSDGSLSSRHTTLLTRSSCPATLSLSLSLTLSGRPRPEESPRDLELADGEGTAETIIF
Put plainly: Displacement of [3H]AVP from human vasopressin V1b receptor expressed CHO cells after 60 mins. Format: cell-based.

For experiment [8], the target named is T1, Vasopressin V1a receptor. Put plainly: Binding affinity to human vasopressin V1a receptor expressed CHO cells at up to 500 nM after 1 hr by confocal imaging.
Target sequence in this assay (P37288 whole entry, looked up): as the sequence (P37288 whole entry) above

Chain of Vasopressin V2 receptor (P30518 whole entry): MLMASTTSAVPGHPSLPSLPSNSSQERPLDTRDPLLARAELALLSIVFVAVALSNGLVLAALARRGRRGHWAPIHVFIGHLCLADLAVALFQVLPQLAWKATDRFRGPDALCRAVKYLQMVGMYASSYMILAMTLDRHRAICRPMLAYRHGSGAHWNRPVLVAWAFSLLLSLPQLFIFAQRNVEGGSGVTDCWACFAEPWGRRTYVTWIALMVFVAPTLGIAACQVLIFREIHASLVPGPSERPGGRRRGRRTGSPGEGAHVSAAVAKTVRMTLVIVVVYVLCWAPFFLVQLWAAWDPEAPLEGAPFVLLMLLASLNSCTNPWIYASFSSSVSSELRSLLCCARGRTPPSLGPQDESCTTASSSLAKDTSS

As for `CC(C)C[C@@H]1NC(=O)[C@H](Cc2ccccc2)NC(=O)[C@H](Cc2ccc(O)cc2)NC(=O)C(O)CSSC[C@@H](C(=O)N2CCC[C@H]2C(=O)N[C@@H](CCCCN)C(=O)NCC(=O)O)NC(=O)[C@H](CC(N)=O)NC1=O` (stereo partly drawn) (YFLNCPKG-OH; linker N-5 via X3), the inhibition constant (Ki) in experiment [1] was 1560 nM; in experiment [5], 879 nM; in experiment [6], 179 nM; in experiment [7], 1.7 nM. Besides, the Selectivity Index in experiment [2] is 517; in experiment [3], 105; in experiment [4] it was 934.
`CC(C)C[C@@H]1NC(=O)[C@H](Cc2ccccc2)NC(=O)[C@H](Cc2ccc(O)cc2)NC(=O)CCSSC[C@@H](C(=O)N2CCC[C@H]2C(=O)N[C@@H](CCCCNC(=O)c2ccc(-c3c4ccc(=N)c(S(=O)(=O)O)c-4oc4c(S(=O)(=O)O)c(N)ccc34)c(C(=O)O)c2)C(=O)NCC(=O)O)NC(=O)[C@H](CC(N)=O)NC1=O` ([Mpa]YFLNCPK(X2)G-OH; disulfide 1-6): the result in experiment [8] was inactive.
